# CHT PAM – CHT positive allosteric modulators, primary screen, cell-based, membrane potential dye, choline EC20; CHT-expressing cells; stronger effect = higher value; LV-AA mutant CHT in HEK293 cells; 0.49% of 310,000 active; AID 488977, 2010; High affinity choline transporter 1 (Homo sapiens), Q9GZV3; B-score at 10 µM;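 active = initial fluorescence not abnormally high and integrated response B-score, plate-corrected, over 3 SD above library mean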
# Hep lipid drop – inhibitors of hepatocyte lipid droplet formation, primary screen, imaging, high-throughput imaging, BODIPY stain | AML12 mouse hepatocytes, oleate lipid droplets | inhibition, % at 6.5 µM | 0.4% of 240,000 active;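 active = lipid droplet intensity inhibited by at least 50%, with more than 500 cells counted; inconclusive = wells with under 300 cells, treated as cytotoxic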
#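 material = mouse AML12 hepatocyte cell line, fixed after treatment | also added = 100 µM oleic acid challenge | doses = compound at 6.5 µM only | schedule = overnight exposure | technique = Image-based BODIPY and DAPI two-channel analysis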
# CHT inh – inhibitors of human choline transporter CHT | High affinity choline transporter 1 (Homo sapiens), Q9GZV3 | CHT-expressing cells, membrane potential dye, choline response; stronger effect = lower value | B-score at 10 µM | 0.86% of 310,000 active | AID 488975, 2010;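 active = B-score over 3 SD under the library average, and starting fluorescence ratio not unusually high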;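 note: choline stimulus applied at its EC90 after an EC20 pre-addition; B-score computed on integrated fluorescence ratio after choline addition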
# HSF-1 act – HSF-1 activators, primary screen, NIH3T3-HGL cells, MG132 stress, luminescence, single point; NIH3T3-HGL HSF-1 luciferase reporter, 8 h; 100% = twice DMSO control signal; activation, % at 9 µM; 1.7% of 300,000 active;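 active = mean replicate activation of at least 50% with a set share of replicates each reaching 50%; inconclusive = only one of those two conditions met; inactive = mean below 50% and too few replicates reaching it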;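 note: 0% = median of the neutral control wells and 100% = twice that signal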
# PHOSPHO1 inh – PubChem AID 1565; recombinant PHOSPHO1, absorbance phosphatase assay; 1.1% of 290,000 active; Phosphoethanolamine/phosphocholine phosphatase (Homo sapiens), Q8TCT1; inhibition, % at 13.3 µM; in the data active = inhibition above about 60%
# Target sequence (Q8TCT1 whole entry, looked up): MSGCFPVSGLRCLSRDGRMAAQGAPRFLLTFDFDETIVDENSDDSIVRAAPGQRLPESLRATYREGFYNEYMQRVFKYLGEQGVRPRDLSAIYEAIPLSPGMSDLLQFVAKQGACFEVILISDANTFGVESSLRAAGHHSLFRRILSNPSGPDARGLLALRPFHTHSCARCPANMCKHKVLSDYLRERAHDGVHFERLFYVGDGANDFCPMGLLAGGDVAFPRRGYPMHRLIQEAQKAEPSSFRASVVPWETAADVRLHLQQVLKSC
# HSF1 inhib – HSF1 inhibitors in luciferase reporter cells, primary screen, cell-based, NIH3T3, luminescence | NIH3T3-HGL HSE-luciferase, MG132-induced, luminescence 8 h; stronger effect = lower value | 0.77% of 300,000 active | activity change, negative = inhibition, % at 7.5 µM (by protocol);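 active = more than half of replicate wells show activity change below -50%, luminescence cut by over half; inconclusive = some wells, but at most half, below -50%; inactive = no replicate well below -50%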;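 note: luciferase reports HSF-1 transcriptional activity via heat shock element; 0% = median of DMSO wells and -100% = zero luminescence signal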
# Starred values were filed as active, the others as inactive; i = inactive; ? = inconclusive; nt = no result given. A selection: hits, their analogues and other compounds. The true share with any hit is near 4.9%.
SMILES,CHT PAM,Hep lipid drop,CHT inh,HSF-1 act,PHOSPHO1 inh,HSF1 inhib
COC(=O)c1cc(NC(=O)c2ccc(-c3ccccc3)cc2)ccc1Cl,i,2,i,5,-9,-1
CSc1nc2ccc(NC(=O)CSc3nnc(N)s3)cc2s1,i,-1,i,10,10,3
NC(=O)c1ccc(C(F)(F)F)n(Cc2ccc(Cl)cc2)c1=O,i,nt,i,22,21,3
O=C(NC(=S)N1CCN(Cc2ccccc2)CC1)c1cccnc1,i,-5,i,-1,-2,-10
CC(C)c1ccc(OCC(=O)N2CCCCCC2)c(Br)c1,i,-10,i,101*,-11,61
COC(=O)[C@@]12CCCCN1[C@H](c1ccc(-c3ccc(OC)cc3)cc1)[C@@H]1C(=O)N(C)C(=O)[C@@H]12,i,nt,i,-15,nt,-4
O=C(N/N=C/c1ccc(OC(=O)c2ccc([N+](=O)[O-])cc2)cc1)c1cccnc1,i,-3,i,2,63*,0
COc1ccc(S(=O)(=O)N(CCc2ccccc2)CC(=O)O)cc1Cl,i,3,i,0,3,-15
Cc1cc(-c2nc3ncccc3o2)ccc1NC(=S)NC(=O)C(C)C,i,16,i,52*,44,38
CCOc1cc(C(=S)N2CCOCC2)ccc1OS(=O)(=O)c1ccc(OC)cc1,i,-32,i,-83,32,-78*
COc1ccccc1-c1cc(C(F)(F)F)nc(S(C)(=O)=O)n1,i,1,i,256*,-9,216
Cc1ccc(NC(=O)CC(O)(C(F)(F)F)C(F)(F)F)c(Br)c1,i,0,-5.2*,-1,-6,-9
COCCNC(=O)c1cc2c(=O)n3cccc(C)c3nc2n1C,i,11,i,-17,33,-1
Cc1ccc2nc(SCC(=O)Nc3ccc4c(c3)OCCO4)nc(=O)n2c1,i,nt,i,-13,nt,2
COc1ccc(CC(=O)OCc2cc3ccccc3[nH]c2=O)cc1,i,nt,i,1,0,5
CN(C(=O)CN1C(=O)S/C(=C\c2ccccc2)C1=O)C1CCS(=O)(=O)C1 (stereo not given),i,-2,i,-89,-54,-86*
CCOC(=O)CNC(=O)CSc1nc2nc(C)c(Br)cc2[nH]1,i,nt,i,-8,74*,-3
Cc1ccnc(NC(=O)COc2ccc(Cl)cc2)n1,i,3,i,6,16,6
O=C(NCc1ccccc1)C12CN(Cc3ccccc3)CC1C(c1cccc([N+](=O)[O-])c1)=NO2 (stereo not given),i,nt,i,-5,-1,3
Cc1cc(NC(=O)c2ccccc2F)nc2c1c(=O)oc1ccccc12,i,35,i,-3,18,-11
C=CCn1c(C)cc(-c2csc(N)n2)c1C,i,-22,i,-4,98*,1
CCN1C=CC(=C2C(=O)c3ccccc3C2=O)C=C1,i,nt,i,-79,11,-76*
COC(c1ccccc1)c1nnc(CCC(=O)NC2C3CC4CC(C3)CC2C4)o1 (stereo not given),i,-11,i,32,60*,7
O=C(O)c1ccn(Cn2cnc3ccccc32)n1,i,nt,i,-80,16,-75*
CN1CCN(c2ccc(Nc3ccnc4cc(Cl)ccc34)cc2)CC1,i,-8,i,52*,nt,22
Oc1c(Cl)cccc1C=Nc1cc(C(F)(F)F)ccc1N1CCCC1,i,-6,i,5,-50,-1
COc1ccc(C(=O)Nn2c(SCC(=O)c3ccccc3)nc3ccccc3c2=O)cc1,i,nt,i,-60,11,-59*
COc1cccc(OC)c1C(=O)Nc1ccc(S(=O)(=O)Nc2cc(C)nc(C)n2)cc1,i,nt,-5.3*,0,5,-8
CCCC(C(=O)O)n1c(O)c(C=C2N=c3ccccc3=N2)sc1=S (stereo not given),i,10,i,-2,41,5

# Screens from PubChem BioAssay.
